Bounds are passed on as bounds.

One assay addresses human Gal-1 (Homo sapiens, UniProt P09382). As to the kind of experiment: Fluorescence spectroscopy binding constant, Gal-1. As to conditions: for Gal-1 Ka: fluorescence, modified Stern–Volmer plot, 25 mM Tris-HCl pH 8. Summed up:
(§1)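 Human Gal-1 was cloned into pET-28a(+), expressed in E. coli BL21(DE3) and purified by Ni2+-NTA. Gal-3 and LdPase were produced similarly. Buffers: Gal-1 and Gal-3 in 25 mM Tris-HCl pH 8; LdPase in sodium phosphate pH 7. Intrinsic emission was scanned 300–400 nm (excitation 280 nm, 100 nm min−1) across ligand concentrations. Ka came from a modified Stern–Volmer plot of the log quenching term (F0 = no ligand, F = with ligand) versus log ligand concentration.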

The next assay addresses human Gal-3 (Homo sapiens, UniProt P17931). As to the kind of experiment: Fluorescence spectroscopy binding constant, Gal-3. As to conditions: for binding to Gal-3 compared to Gal-1: fluorescence spectroscopy; for Gal-3 Ka: fluorescence, 25 mM Tris-HCl pH 8. The essentials: as §1
For assay [1], the system named is Leishmania donovani phosphatase (LdPase). Nature of the assay: Fluorescence spectroscopy binding, LdPase. The essentials: as §1
A further assay has as its system Gal-1. Nature of the assay: Gal-1 ELISA enzymatic assay. The note with it: 20 μM, 24 h, HCT-116 cells. It is filed as cell-based, human. Summed up: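 HCT-116 cells were treated with test compound at 20 μM for 24 h, and the secreted-protein supernatant was collected. Equal amounts were diluted 2-fold in calibrator diluent and incubated 2 h at room temperature with shaking on human Gal-1 ELISA plates (commercial kit, manufacturer's protocol), then washed. HRP-conjugated Gal-1 polyclonal antibody was added for 2 h, then substrate for 30 min, then stop solution. Absorbance was read at 450 nm.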
A general note: In an ELISA, binding on a coated surface is turned into a signal by an enzyme label.

Chain of human Gal-1 (P09382 whole entry): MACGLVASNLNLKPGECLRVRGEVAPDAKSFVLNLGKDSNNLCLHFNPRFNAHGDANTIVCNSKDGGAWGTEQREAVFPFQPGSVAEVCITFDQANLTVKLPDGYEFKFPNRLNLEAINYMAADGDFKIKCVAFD
Chain of human Gal-3 (P17931 whole entry): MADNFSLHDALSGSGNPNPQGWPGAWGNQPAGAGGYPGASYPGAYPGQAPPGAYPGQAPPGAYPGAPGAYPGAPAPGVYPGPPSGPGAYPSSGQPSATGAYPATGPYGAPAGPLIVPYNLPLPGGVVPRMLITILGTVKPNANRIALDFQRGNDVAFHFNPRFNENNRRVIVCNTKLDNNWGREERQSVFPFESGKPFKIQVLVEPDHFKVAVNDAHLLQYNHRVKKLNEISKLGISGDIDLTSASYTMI

With “2-(2,6-Dimethylmorpholino)-N-(5-(2-oxo-2H-chromen-3-yl)thiazol-2-yl)acetamide [Compound 10e]”, the “Gal-1 Ka” value at human Gal-1 is reported as 6.5 10^4 M^−1.
On to “2-(4-(2-Hydroxyethyl)piperazin-1-yl)-N-(5-(2-oxo-2H-chromen-3-yl)thiazol-2-yl)acetamide [Compound 10c]”, for which the “Gal-1 Ka” value on human Gal-1 was 4.1 10^4 M^−1.
Turning to “2-(4-(2-Methoxyphenyl)piperazin-1-yl)-N-(5-(2-oxo-2H-chromen-3-yl)thiazol-2-yl)acetamide [Compound 10g]”, on human Gal-3, the “binding to Gal-3 compared to Gal-1” value was “significantly lower binding” and the “Gal-3 Ka” value is 1.0 10^−6 M^−1. Besides, in assay [1], the “binding to LdPase” value is “no detectable binding”. Also, the “% Inhibition (EA)” value with Gal-1 is recorded as 58.19 ± 3.28%. Further, the “Gal-1 binding constant (Ka)” value on human Gal-1 (fluorescence spectroscopy) worked out at 98000 M⁻¹. Also, the “Gal-1 Ka” value on human Gal-1 is 9.8 10^4 M^−1.
On to “2-(4-(4-Nitrophenyl)piperazin-1-yl)-N-(5-(2-oxo-2H-chromen-3-yl)thiazol-2-yl)acetamide [Compound 10h]”, for which, in the assay on Gal-1, the “% Inhibition (EA)” value is reported as <10%.
Turning to “2-(4-Ethylpiperazin-1-yl)-N-(5-(2-oxo-2H-chromen-3-yl)thiazol-2-yl)acetamide [Compound 10b]”, the “Gal-1 Ka” value on human Gal-1 was 2.1 10^4 M^−1.
With “2-(4-Methylpiperidin-1-yl)-N-(5-(2-oxo-2H-chromen-3-yl)thiazol-2-yl)acetamide [Compound 10i]”, in the assay on Gal-1, the “% Inhibition (EA)” value was <10%.
Consider “N-(5-(2-Oxo-2H-chromen-3-yl)thiazol-2-yl)-2-(4-(pyridin-2-yl)piperazin-1-yl)acetamide [Compound 10f]”, for which, at human Gal-3, the “binding to Gal-3 compared to Gal-1” value is given as “significantly lower binding” and the “Gal-3 Ka” value is listed as 1.1 10^−6 M^−1. Further, the “binding to LdPase” value in assay [1] is listed as “no detectable binding”. The “% Inhibition (EA)” value in the assay on Gal-1 is on record as 80.57 ± 1.77%. The “Gal-1 Ka” value on human Gal-1 is 9.3 10^4 M^−1.
In the case of “N-(5-(2-Oxo-2H-chromen-3-yl)thiazol-2-yl)-2-(4-phenylpiperazin-1-yl)acetamide [Compound 10d]”, the “% Inhibition (EA)” value in the assay with Gal-1 was 56.73 ± 2.13%. In addition, at human Gal-1, the “Gal-1 Ka” value was 6.6 10^4 M^−1.
For “N-(5-(2-Oxo-2H-chromen-3-yl)thiazol-2-yl)-2-(piperazin-1-yl)acetamide [Compound 10a]”, in the assay on Gal-1, the “% Inhibition (EA)” value was found to be 58.19 ± 1.12%. Further, the “Gal-1 Ka” value on human Gal-1 is given as 8.8 10^4 M^−1.

These data come from publication PMC11571122 (RSC Advances, 2024).
